# In the library only some 2.3% were active in any assay of this set; here they are far more common.
# Rtt109 HAT inh = inhibitors of C. albicans Rtt109/Vps75 HAT, primary screen, biochemical, ThioGlo CoA-SH fluorescence, plate reader; Histone acetyltransferase RTT109 (Candida albicans (strain SC5314 / ATCC MYA-2876)), …; purified Rtt109/Vps75, 4 h; inhibition, % at 34.9 µM; 330,000 compounds, 0.16% hits; AID 540336, 2011;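 active means inhibition of at least 50% in every replicate; inconclusive means best replicate reaches 50% inhibition but some replicates fall short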
# Target sequence (Q5AAJ8 whole entry, looked up): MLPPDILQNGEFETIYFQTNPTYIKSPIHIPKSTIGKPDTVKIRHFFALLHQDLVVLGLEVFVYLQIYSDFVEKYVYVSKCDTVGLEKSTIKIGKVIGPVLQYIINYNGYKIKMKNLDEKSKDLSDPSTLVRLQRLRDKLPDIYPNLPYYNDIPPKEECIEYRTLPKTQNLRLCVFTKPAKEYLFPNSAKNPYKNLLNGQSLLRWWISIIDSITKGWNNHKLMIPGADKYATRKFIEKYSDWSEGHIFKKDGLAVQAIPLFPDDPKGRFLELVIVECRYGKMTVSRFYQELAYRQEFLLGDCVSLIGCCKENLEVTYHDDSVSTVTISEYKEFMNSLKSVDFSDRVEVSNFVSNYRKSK
# N-glyco inh = increase of ERlucT glycosylation luciferase signal, primary screen, N-linked glycosylation inhibitor project, D54 ERlucT cells, luminescence, set 2. AID 588692, 2011. D54 ERlucT glycosylation luciferase reporter, 24 h; percent of 100 nM tunicamycin response. 360,000 compounds, 0.23% hits. reporter increase, % at 12.5 µM;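 active means mean luciferase reporter signal, scaled so untreated is 0 and the glycosylation-blocking control 100, at or above a set limit in every replicate; inconclusive means mean reaches the limit but not every replicate does; inactive means mean below the limit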;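 further: luciferase carries N-glycosylation sites so blocking glycosylation raises the light; 0% = median of neutral control wells and 100% = median of 100 nM tunicamycin wells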
# PfHsp90 set2 = growth inhibition of PfHsp90-expressing yeast, primary screen, antimalarial PfHsp90 inhibitor project, S. cerevisiae, BacTiter-Glo luminescence, single point, set 2; BacTiter-Glo ATP, 48 h; yeast lacking PDR1 and PDR3 efflux regulators; inhibition, % at 9.4 µM; 310,000 compounds, 0.32% hits; AID 504621, 2011;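 active means every replicate shows inhibition above about 80%, whatever the replicate mean, limit read from the data; inconclusive means mean inhibition reaches the set limit but some replicate falls short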;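 further: 0% = DMSO neutral controls and 100% = 20 µM radicicol positive controls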
# PAX8 reporter = inhibitors of PAX8-driven TPO luciferase reporter, primary screen, RMG-I cells, single concentration; inhibition, % at 12.6 µM; 360,000 compounds, 1.2% hits; SteadyGlo, 24 h;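 active means mean replicate inhibition at least 60% with every replicate also reaching 60%; inconclusive means only one of the two criteria is met; inactive means mean below 60% and not all replicates reaching 60%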;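 further: luciferase light reporting Pax8 driven TPO promoter activity; plate controls were median of neutral control wells for no effect and mitoxantrone controls for full effect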
# Arr AP2 block = inhibitors of beta-arrestin/AP2 binding, primary screen, biochemical, GPCR trafficking, flow cytometry | beta-arrestin 1 C-terminal peptide binding to AP2 beta2-adaptin appendage (human) | FITC-arrestin peptide / GST-AP2 beads; AP2 beta2 appendage carries R879A mutation | inhibition, % at 10 µM | 340,000 compounds, 0.31% hits | AID 504490, 2011;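 active means inhibition above a set limit, near 3 SD of compounds lacking own fluorescence, cut at about 54% in these data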;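 further: plate controls were DMSO wells for no effect and 5 µM unlabelled arrestin peptide for full effect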
#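 System: GST-AP2 R879A bound to glutathione beads, E. coli-expressed. Also added: 50 nM FITC-arrestin peptide. Schedule: compound with beads 12 min RT, then probe 1 h RT. Signal: bead flow cytometry, FITC channel. Read-out basis: percent response.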
# Env fusion inh = inhibitors of HIV-1 Env-driven cell-cell fusion, primary screen, HeLa-JRFL effector, CEM21 target cells, luciferase | AID 651610, 2012 | inhibition, % at 12.3 µM | 360,000 compounds, 1.1% hits;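 active means mean replicate inhibition score of at least 50 and every replicate individually at or above 50; inconclusive means only one of the two criteria met; inactive means mean below 50 and not all replicates reaching 50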;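 further: 0% = plate neutral controls and 100% = maraviroc near 300 nM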
# * hit, by the source's call; u = inconclusive; x = no result shown; ! = a repeat was not active; [ ] = another dose, or the depositor's remark.
SMILES,Rtt109 HAT inh,N-glyco inh,PfHsp90 set2,PAX8 reporter,Arr AP2 block,Env fusion inh
CC(C)CC#Cc1ccc2c(c1)O[C@H](CN(C)C)[C@@H](C)CN([C@@H](C)CO)S2(=O)=O,x,x,x,x,x,17[16.7 µM]
C[C@@H]1CN([C@@H](C)CO)C(=O)c2c(c3ccccc3n2C)-c2ccccc2CO[C@H]1CN(C)S(=O)(=O)c1cccc(C#N)c1,x,x,x,31,x,22[16.7 µM]
CC(C)NC(=O)Nc1ccc2c(c1)C(=O)N([C@H](C)CO)C[C@@H](C)[C@H](CN(C)S(=O)(=O)c1cccs1)OCCCC[C@H](C)O2,x,x,x,6,x,-13[16.7 µM]
CN1c2ccc(Br)cc2[C@@H]2[C@@H](CCN2C(=O)Cc2cccnc2)[C@@H]1CO,x,x,x,-16,x,x
CO[C@@H]1CN(C)C(=O)c2cc(NC(C)=O)ccc2OC[C@H](C)N(Cc2cncnc2)C[C@@H]1C,x,x,x,x,x,18[16.7 µM]
C[C@H]1CN([C@@H](C)CO)C(=O)c2c(c3ccccc3n2C)-c2ccccc2CO[C@H]1CN(C)Cc1cccc(F)c1,x,-1,x,6,x,67*
Cc1cccc(C(=O)N[C@H](C(=O)Nc2ncc(C)s2)C(C)C)c1,20,-1,8,70*,-16,-324
O=C(N/N=C/c1sc2ccccc2c1O)c1cccc2ccccc12,12,-11,104*,19,14,-35
Cc1ccc(-c2ccc3c(c2)O[C@H](CN(C)Cc2ccccc2)[C@H](C)CN([C@H](C)CO)S3(=O)=O)cc1,x,x,x,x,x,18[16.7 µM]
CCCN(C)C[C@H]1OCCCC[C@@H](C)Oc2ccc(NS(=O)(=O)c3ccc(OC)cc3)cc2C(=O)N([C@@H](C)CO)C[C@H]1C,x,x,x,1,x,0[16.7 µM]
COc1ccccc1C#Cc1ccc2c(c1)O[C@H](CN(C)Cc1ccncc1)[C@@H](C)CN([C@@H](C)CO)S2(=O)=O,x,x,x,93*,x,48*[16.7 µM]
CC(=O)Nc1ccc(N2C(=O)c3cccc4c(O)ccc(c34)C2=O)cc1,-1,1,-2,3,-4,10
Nc1c(Cl)cc2c(c1Br)Cc1ccccc1-2,-15,1,-4,2,-3,-4
C=CCN(Cc1ccc(OC)c(OC)c1)C(=O)c1cc2cc(F)ccc2[nH]1,0,-3,-13,11,35,76*
CC1=CC2C(C(O)CC3(C)C2CC(C)C32OCOC23COCO3)C2(C)C/C(=C\O)C(=O)C=C12 (stereo not drawn),-1,-9,110*,x,21,113*
C[C@H]1CN([C@@H](C)CO)C(=O)c2ccccc2-c2ccccc2CO[C@H]1CN(C)Cc1ccc(C(F)(F)F)cc1,x,x,x,45,x,x
C[C@H]1CN([C@@H](C)CO)S(=O)(=O)c2ccc(C#Cc3ccncc3)cc2O[C@H]1CN(C)C(=O)C1CCOCC1,x,x,x,39,x,0[16.7 µM]
O=C(C[C@H]1C[C@@H]2c3cc(NC(=O)NC4CCCC4)ccc3O[C@@H]2[C@H](CO)O1)NCC1CC1,x,x,x,2,x,13[16.7 µM]
Cc1noc(C)c1NC(=O)N[C@@H]1C=C[C@H](CC(=O)N2CCN(C)CC2)O[C@H]1CO,x,x,x,-8,x,-62[16.7 µM]
COc1ccc(COc2cc(-c3cccc(OC)c3)nc3ccc(NC(=O)c4cccnc4)cc23)cc1,5,-7,x,65*,2,10
CC(C)(C)NC(=O)C(c1ccncc1)N(Cc1cccs1)C(=O)c1csnn1 (stereo not drawn),10,0,-28,6,7,7
Cc1ccc(S(=O)(=O)N2CCC(C(=O)Nc3ccc(S(=O)(=O)N4CCOCC4)cc3)CC2)cc1,5,-3,11,24,-12,29
O=C(CCN1CCCCC1)NCC[C@@H]1CC[C@@H](NC(=O)C2CCOCC2)[C@@H](CO)O1,x,x,x,-3,x,-4[16.7 µM]
O=C(Nc1ccccc1N1CCN(C(=O)c2ccccc2)CC1)c1ccc([N+](=O)[O-])o1,5,11,27,68*,-1,-20
CC(C)C[C@@H](COCc1cccc(Cl)c1)N1CCN(C(=O)c2ccc(C(F)(F)F)cc2)CCC1=O,x,x,x,10,x,57*
SMILES,Rtt109 HAT inh,N-glyco inh,PfHsp90 set2,PAX8 reporter,Arr AP2 block,Env fusion inh
CCOc1ccc(C(=O)c2cc([N+](=O)[O-])ccc2N2CCOCC2)cc1,2,7,-1,91*,2,-339
Cc1ccc2cc3cc(C(=O)NCCN4CCOCC4)oc3nc2c1,16,0,1,x,-1,59*
CCOc1cc(/C=N/Nc2cccc(C(=O)O)c2)ccc1OC(=O)c1ccccc1,-3,-7,-1,67*,-17,65*
CCNC(=O)Nc1ccc2c(c1)C(=O)N(C)[C@H]1CC[C@H](CC(=O)NCCOC)O[C@@H]1CO2,x,x,x,11,x,5[16.7 µM]
C[C@H]1CCCCO[C@H](CN(C)Cc2ccc(Cl)c(Cl)c2)[C@@H](C)CN([C@@H](C)CO)C(=O)c2cc(NC(=O)Nc3ccc(F)cc3)ccc2O1,x,x,x,92*,x,72*[16.7 µM]
CNC(=O)c1cc(NC(=O)CCn2nc(-c3ccc(C)cc3)c3ccccc3c2=O)ccc1OC,x,1,x,10,-6,62*
CO[C@H]1CN(C)C(=O)c2cc(NC(=O)Nc3ccc(C(F)(F)F)cc3)ccc2OC[C@H](C)NC[C@@H]1C,x,x,x,x,x,-2[16.7 µM]
C[C@@H]1CN([C@H](C)CO)C(=O)c2cc(NC(=O)Nc3ccc(C(F)(F)F)cc3)ccc2O[C@@H](C)CCCCO[C@@H]1CN(C)Cc1ccc2c(c1)OCO2,x,x,x,89*,x,41[16.7 µM]
CNC(=O)c1ccc(S(=O)(=O)c2ccc(Cl)cc2)c(NC(C)=O)c1,1,-1,1,19,4,2
C[C@H](CO)N1C[C@H](C)[C@H](CN(C)C(=O)Nc2cccc3ccccc23)Oc2ccc(NC(=O)Nc3ccc(C(F)(F)F)cc3)cc2C1=O,x,x,x,-23,x,56*[16.7 µM]
Cc1nc2ccc(NC(=O)c3cc(S(=O)(=O)N(C)c4ccccc4)ccc3Cl)cc2s1,-3,-7,-45,x,2,87*
C[C@@H]1CN([C@@H](C)CO)C(=O)c2cc(C#Cc3cccc(F)c3)cnc2O[C@H]1CN(C)C(=O)C1CCC1,x,x,x,29,x,-2[16.7 µM]
C[C@@H]1CN([C@@H](C)CO)S(=O)(=O)c2ccc(-c3cncnc3)cc2O[C@@H]1CN(C)C(=O)C1CCC1,x,x,x,x,x,8[16.7 µM]
CC(=O)N(Cc1c(C)nn(-c2ccccc2)c1Cl)c1ccc(Cl)cc1,2,-1,16,-6,-9,-131
Cc1ccc(S(=O)(=O)NC2c3cccc4cccc(c34)C2Sc2nncn2C)cc1 (stereo not drawn),8,0,5,9,0,5
CO/N=C/c1ccc(N2CCN(C(=O)c3ccc(Cl)cc3Cl)CC2)c([N+](=O)[O-])c1,27,-3,15,x,1,78*
COc1ccc(-c2sc3ccccc3c2-c2ccc(OCCN(C)C)cc2)cc1,-1,-10,41,100*,0,16

# Compound activity as filed in PubChem BioAssay.
